# Publication PMC10993133 (iScience, 2024)
# Tests used:
# Format in all cases: cell-based, human
# MCF7 cells [1] = assay: Mitochondrial membrane potential; settings: MCF7, 1 µM, 30 hrs, JC-1, n=4
# Procedure, shortened: (§1)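 MCF7 and MDAMB231 cells in DMEM with 10% FCS were treated 30 hrs with Dox or encapsulated test compound, then harvested. They were incubated with shaking in JC-1 (2.5 µg/mL) in PBS at 37°C for 30–35 min. Cells were washed three times for 5 min in cold PBS and resuspended. ΔΨM was taken as the 590/530 nm fluorescence ratio. Means ± S.E., n=4.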
# MDAMB231 cells [2] = assay: Mitochondrial membrane potential; settings: MDAMB231, 1 µM, 30 hrs, JC-1, n=4
# Procedure, shortened: as §1
# MCF7 cells [3] = assay: ROS generation; settings: MCF7, 1 µM, 24 hrs, CM-H2DCFDA, n=4
# Procedure, shortened: (§2)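 MCF7 or MDAMB231 cells were treated 24 hrs with Dox or encapsulated test compound. Cells were scraped, pelleted and washed twice in chilled PBS, then loaded with CM-H2DCFDA (5 µM) in PBS for 20 min in the dark at 37°C. After washing, cells were lysed in PBS with 1% Tween 20. DCF fluorescence was read at ex 480/em 530 nm. Means ± S.E., n=4, versus vehicle control.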
# MDAMB231 cells [4] = assay: ROS generation; settings: MDAMB231, 1 µM, 24 hrs, CM-H2DCFDA, n=4
# Procedure, shortened: as §2
# MCF7 cells [5] = assay: DNA fragmentation assay; settings: MCF7, 30 hrs exposure, agarose gel
# Procedure, shortened: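 MCF7 cells were seeded at 1 × 10^6 per well and exposed 30 hrs. They were lysed at RT in 0.5% Triton X-100, 15 mM EDTA, 20 mM Tris HCl. DNA was extracted with phenol/chloroform/isoamyl alcohol (25:24:1), then treated 1 hr with RNase (0.1 mg/mL) and proteinase K (1 mg/mL). It was precipitated overnight at −20°C with sodium acetate/ethanol, run on 2% agarose and stained with ethidium bromide.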
structure (smiles),measurement,setting,value
"COc1cccc2c1C(=O)c1c(O)c3c(c(O)c1C2=O)C[C@@](O)(C(=O)CO)C[C@@H]3O[C@H]1C[C@H](N)[C@H](O)[C@H](C)O1 [Dox, doxorubicin]",mitochondrial membrane potential (ΔΨM),MCF7 cells [1],loss of mitochondrial membrane potential
same,mitochondrial membrane potential (ΔΨM),MDAMB231 cells [2],loss of mitochondrial membrane potential
same,increase of intracellular ROS levels,MCF7 cells [3],comparable
same,increase of intracellular ROS levels,MDAMB231 cells [4],comparable
same,DNA damage (DNA laddering),MCF7 cells [5],resulted in DNA damage
